pIC50: −log10 of the molar value.

The source of these data is ChEMBL document CHEMBL1126550, “Nanomolar-affinity, non-peptide oxytocin receptor antagonists” (J Med Chem, 1993).

The target of test [1] is Vasopressin V2 receptor (Rattus norvegicus, UniProt Q00788). The test can be described thus: Inhibition of radioligand [3H]-AVP binding to the vasopressin V2 receptor in rat kidney tissue. The procedure, abridged: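 [3H]AVP (80–90 Ci/mmol) at 2 nM competed on crude membranes from male rat kidney medulla (V2 sites). Equilibrium 30 min at 30 °C in 100 mM Tris-HCl, 5 mM MgCl2, 0.1% BSA, 50 μM PMSF, 50 μg/mL bacitracin, pH 8.0. Nonspecific binding with 10 μM unlabeled AVP. Glass-fiber filtration. IC50 by linear regression of % inhibition vs log concentration, seven concentrations.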
Vasopressin V2 receptor, sequence (Q00788 whole entry): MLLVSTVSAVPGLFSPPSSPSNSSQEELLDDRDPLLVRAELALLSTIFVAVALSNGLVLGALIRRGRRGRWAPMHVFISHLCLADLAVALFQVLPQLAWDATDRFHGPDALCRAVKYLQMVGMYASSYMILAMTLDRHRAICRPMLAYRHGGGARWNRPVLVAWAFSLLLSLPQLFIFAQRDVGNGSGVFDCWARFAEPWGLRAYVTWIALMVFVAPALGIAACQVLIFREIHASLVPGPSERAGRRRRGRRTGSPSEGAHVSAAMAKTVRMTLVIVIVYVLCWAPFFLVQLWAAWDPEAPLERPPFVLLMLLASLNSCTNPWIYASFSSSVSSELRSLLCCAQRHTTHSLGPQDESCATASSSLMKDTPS

The target in test [2] is T1, Oxytocin receptor (Rattus norvegicus, UniProt P70536).
T1 sequence (P70536 whole entry): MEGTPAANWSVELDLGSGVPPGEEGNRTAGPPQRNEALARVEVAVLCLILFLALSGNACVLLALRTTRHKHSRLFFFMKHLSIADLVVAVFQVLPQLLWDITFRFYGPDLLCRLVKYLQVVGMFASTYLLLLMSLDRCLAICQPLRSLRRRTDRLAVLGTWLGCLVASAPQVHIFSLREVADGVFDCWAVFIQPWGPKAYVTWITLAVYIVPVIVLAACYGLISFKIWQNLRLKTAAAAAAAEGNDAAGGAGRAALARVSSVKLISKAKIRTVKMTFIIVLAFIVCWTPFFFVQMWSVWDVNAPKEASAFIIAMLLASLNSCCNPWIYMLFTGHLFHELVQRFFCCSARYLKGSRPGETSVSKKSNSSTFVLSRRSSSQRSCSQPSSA
The test can be described thus: Inhibition of radioligand [3H]oxytocin binding at the oxytocin (OT) receptor in rat uterine tissue. The procedure, abridged: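 Uteri taken from rats given diethylstilbestrol dipropionate (0.3 mg/kg ip, 18–24 h before), crude membranes. 1 nM [3H]OT (30–60 Ci/mmol), equilibrium 60 min at 22 °C in 50 mM Tris-HCl, 5 mM MgCl2, 0.1% BSA, pH 7.4. Nonspecific binding with 1 mM unlabeled OT. Filtered on glass fiber. Initial single-concentration screen, then IC50 from seven concentrations by linear regression.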

Test [3] concerns the target Vasopressin V1 receptor (Rattus norvegicus, UniProt P48974+P30560). The test can be described thus: Inhibition of radioligand [3H]AVP binding to the vasopressin V1 receptor in rat liver tissue. The procedure, abridged:
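Crude membranes from male rat liver (V1 sites) competed with 1 nM [3H]AVP (80–90 Ci/mmol). Equilibrium 30 min, 30 °C, buffer 100 mM Tris-HCl, 5 mM MgCl2, 0.1% BSA, 50 μM PMSF, 50 μg/mL bacitracin, pH 8.0. 10 μM unlabeled AVP for nonspecific binding. Filtration through glass-fiber filters. IC50 from linear regression over seven concentrations.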

For `CC1(C)[C@@H]2CC[C@@]1(CS(=O)(=O)N1CCC3(CCc4ccccc43)CC1)[C@@H](NC(=O)Cc1cccnc1)C2`, the negative-log IC50 (pIC50) in test [1] was 5.00; in test [2] it was 6.77. Also, in test [3], the IC50 was above 1000 nM.

Take `CC1(C)[C@@H]2CC[C@@]1(CS(=O)(=O)N1CCC3(CCc4ccccc43)CC1)[C@@H](NC(=O)Cc1ccccc1)C2`: the results for the pIC50 in test [1] and in test [2] were 4.34 and 6.60, respectively. The molecule also gave an IC50 in test [3] of 2700 nM.

For `CC1(C)[C@@H]2CC[C@@]1(CS(=O)(=O)N1CCC3(CCc4ccccc43)CC1)[C@@H](N1C(=O)CCC1=O)C2`, the negative-log IC50 (pIC50) in test [1] is 5.77; in test [2] it was 7.96. In test [3], this molecule displayed an IC50 of 910 nM.

For `CC1(C)[C@@H]2CC[C@@]1(CS(=O)(=O)N1CCC3(CCc4ccccc43)CC1)[C@@H](NC(=O)c1ccncc1)C2`, the negative-log IC50 (pIC50) in test [1] is below 5.00; in test [2], 6.72. Further, in test [3], the half-maximal inhibitory concentration (IC50) is reported as above 1000 nM.

Regarding `CC1(C)[C@@H]2CC[C@@]1(CS(=O)(=O)N1CCC3(C=Cc4ccccc43)CC1)[C@@](O)(CCNC(=O)Cc1ccncc1)C2`, the results for the pIC50 in test [1] and in test [2] were below 5.52 and 6.96, respectively. Besides, the IC50 in test [3] came out at 3000 nM.

Regarding `CC1(C)[C@@H]2CC[C@@]1(CS(=O)(=O)N1CCC3(CCc4ccccc43)CC1)[C@@H](NC(=O)C1CN3CCC1CC3)C2` (some centres undefined), the pIC50 in test [1] is 5.26; in test [2], 7.54. This molecule also showed an IC50 in test [3] of 530 nM.

Turning to `CC1(C)[C@@H]2CC[C@@]1(CS(=O)(=O)N1CCC3(C=Cc4ccccc43)CC1)[C@@](O)(CNC(=O)NC1CCCCC1)C2`, the results for the negative logarithm of the IC50 (pIC50) in test [1] and in test [2] were 4.74 and 6.77, respectively. For the same molecule, the concentration for half-maximal inhibition (IC50) in test [3] was determined as 950 nM.

Take `CC1(C)[C@@H]2CC[C@@]1(CS(=O)(=O)N1CCC3(C=Cc4ccccc43)CC1)[C@@](O)(CNC(=O)c1cccnc1)C2`: the negative-log IC50 (pIC50) is 5.17 in test [1] and 7.00 in test [2]. The half-maximal inhibitory concentration (IC50) in test [3] came to 1500 nM.

As to `CC1(C)[C@@H]2CC[C@@]1(CS(=O)(=O)N1CCC3(C=Cc4ccccc43)CC1)[C@](O)(CN)C2`, the pIC50 in test [1] is 4.00; in test [2], 5.00. For the same molecule, the half-maximal inhibitory concentration (IC50) in test [3] was 100000 nM.

For `CC1(C)[C@@H]2CC[C@@]1(CS(=O)(=O)N1CCC3(CCc4ccccc43)CC1)[C@@H](N1C(=O)NC(CCC(N)=O)C1=O)C2` (some centres undefined), the negative-log IC50 (pIC50) in test [1] was 6.24; in test [2] it was 8.49. This molecule also displayed an IC50 in test [3] of 160 nM.

`CC1(C)[C@@H]2CC[C@@]1(CS(=O)(=O)N1CCC3(C=Cc4ccccc43)CC1)[C@@](O)(CCNC(=O)Cc1c[nH]cn1)C2`: the negative-log IC50 (pIC50) in test [1] is below 5.52; in test [2] it was 7.05. This molecule also gave a 50% inhibitory concentration (IC50) in test [3] above 300 nM.

Consider `CC1(C)[C@@H]2CC[C@@]1(CS(=O)(=O)N1CCC3(CCc4ccccc43)CC1)[C@@H](N1C(=O)CNC1=O)C2`, for which the negative-log IC50 (pIC50) in test [1] is 5.68; in test [2], 7.74. For the same molecule, the IC50 in test [3] came to 1100 nM.

Take `CC1(C)[C@@H]2CC[C@@]1(CS(=O)(=O)N1CCC3(C=Cc4ccccc43)CC1)[C@@](O)(CNC(=O)CC13CC4CC(CC(C4)C1)C3)C2`: the negative logarithm of the IC50 (pIC50) was below 5.52 in test [1] and 6.32 in test [2]. The IC50 in test [3] is on record as above 3000 nM.

`CC1(C)[C@@H]2CC[C@@]1(CS(=O)(=O)N1CCC3(C=Cc4ccccc43)CC1)[C@@](O)(CNC(=O)c1n[nH]c(N)n1)C2`: the negative logarithm of the IC50 (pIC50) is 5.32 in test [1] and 7.30 in test [2]. For the same molecule, the half-maximal inhibitory concentration (IC50) in test [3] is recorded as 680 nM.

For the molecule `CC(=O)N[C@@H]1C[C@H]2CC[C@]1(CS(=O)(=O)N1CCC3(CCc4ccccc43)CC1)C2(C)C`, the pIC50 in test [1] was below 5.00; in test [2] it was 5.92. The 50% inhibitory concentration (IC50) in test [3] was determined as 10000 nM.

Take `CC1(C)[C@@H]2CC[C@@]1(CS(=O)(=O)N1CCC3(C=Cc4ccccc43)CC1)[C@@](O)(CCNC(=O)c1cccnc1)C2`: the pIC50 was 5.22 in test [1] and 7.01 in test [2]. The same molecule came in with an IC50 in test [3] of 1900 nM.

For the molecule `Cn1cnc(CC(=O)N[C@@H](CCC(N)=O)C(=O)N[C@H]2C[C@H]3CC[C@]2(CS(=O)(=O)N2CCC4(CCc5ccccc54)CC2)C3(C)C)c1`, the negative-log IC50 (pIC50) was 6.21 in test [1] and 8.77 in test [2]. The molecule further gave an IC50 in test [3] of 1900 nM.

Take `Cn1cnc(CC(=O)N[C@H]2C[C@H]3CC[C@]2(CS(=O)(=O)N2CCC4(CCc5ccccc54)CC2)C3(C)C)c1`: the figures for the negative logarithm of the IC50 (pIC50) in test [1] and in test [2] were 5.03 and 7.19, respectively. For the same molecule, the half-maximal inhibitory concentration (IC50) in test [3] amounted to 4500 nM.

`CC1(C)[C@@H]2CC[C@@]1(CS(=O)(=O)N1CCC3(CCc4ccccc43)CC1)[C@@H](N1C(=O)CN(CC(=O)Nc3ncc[nH]3)C1=O)C2`: the results for the negative logarithm of the IC50 (pIC50) in test [1] and in test [2] were 6.13 and 8.23, respectively. The molecule also registered an IC50 in test [3] of 500 nM.

`CC1(C)[C@@H]2CC[C@@]1(CS(=O)(=O)N1CCC3(CCc4ccccc43)CC1)[C@@H](NC(=O)N(CCc1c[nH]cn1)CCS(C)(=O)=O)C2`: the pIC50 in test [1] is 5.72; in test [2], 7.80. The IC50 in test [3] is given as 700 nM.

As for `CC1(C)[C@@H]2CC[C@@]1(CS(=O)(=O)N1CCC3(CCc4ccccc43)CC1)[C@@H](N1C(=O)NC(CC(=O)O)C1=O)C2` (some centres undefined), the negative logarithm of the IC50 (pIC50) is 5.39 in test [1] and 7.30 in test [2]. Besides, the half-maximal inhibitory concentration (IC50) in test [3] is recorded as 1900 nM.

In the case of `CC1(C)[C@@H]2CC[C@@]1(CS(=O)(=O)N1CCC3(CCc4ccccc43)CC1)[C@@H](NC(=O)/C=C/c1c[nH]cn1)C2`, the pIC50 in test [1] was 4.70; in test [2], 6.82. Moreover, the IC50 in test [3] is 5200 nM.

As for `Cn1cnc(CC(=O)NC(CCS(C)(=O)=O)C(=O)N[C@H]2C[C@H]3CC[C@]2(CS(=O)(=O)N2CCC4(CCc5ccccc54)CC2)C3(C)C)c1` (some centres undefined), the negative-log IC50 (pIC50) was 6.31 in test [1] and 9.15 in test [2]. In test [3], the IC50 amounted to 1200 nM.

Regarding `CN1CC(=O)N([C@H]2C[C@H]3CC[C@]2(CS(=O)(=O)N2CCC4(CCc5ccccc54)CC2)C3(C)C)C1=O`, the negative-log IC50 (pIC50) in test [1] is 5.57; in test [2], 7.85. In test [3], this molecule returned an IC50 of 960 nM.

Take `COC(=O)CNC(=O)N[C@H]1C[C@H]2CC[C@]1(CS(=O)(=O)N1CCC3(CCc4ccccc43)CC1)C2(C)C`: the pIC50 is below 5.52 in test [1] and 6.80 in test [2]. Also, the IC50 in test [3] was above 3000 nM.

Regarding `CC1(C)[C@@H]2CC[C@@]1(CS(=O)(=O)N1CCC3(CCc4ccccc43)CC1)[C@@H](NC(=O)[C@H](N)CCS(C)(=O)=O)C2`, the negative logarithm of the IC50 (pIC50) in test [1] was 4.92; in test [2], 7.35. The IC50 in test [3] worked out at 5200 nM.

Consider `CC1(C)[C@@H]2CC[C@@]1(CS(=O)(=O)N1CCC3(C=Cc4ccccc43)CC1)[C@@](O)(CN1C(=O)CCC1=O)C2`, for which the figures for the negative logarithm of the IC50 (pIC50) in test [1] and in test [2] were below 5.52 and 6.96, respectively. The molecule further registered a 50% inhibitory concentration (IC50) in test [3] of 3000 nM.

For `CC1(C)[C@@H]2CC[C@@]1(CS(=O)(=O)N1CCC3(CCc4ccccc43)CC1)[C@@H](NC(=O)[C@H](CCC(N)=O)NC(=O)Cc1c[nH]cn1)C2`, the pIC50 in test [1] is 6.09; in test [2], 8.66. For the same molecule, in test [3], the IC50 is reported as 2300 nM.

Turning to `CC1(C)[C@@H]2CC[C@@]1(CS(=O)(=O)N1CCC3(CCc4ccccc43)CC1)[C@@H](N1C(=O)NC(Cc3c[nH]cn3)C1=O)C2` (mixture of isomers), the pIC50 in test [1] is 5.82; in test [2], 7.82. In test [3], the IC50 turned out to be 580 nM.

As for `CC1(C)[C@@H]2CC[C@@]1(CS(=O)(=O)N1CCC3(CCc4ccccc43)CC1)[C@@H](N1C(=O)NC(CCS(N)(=O)=O)C1=O)C2` (some centres undefined), the pIC50 in test [1] was 5.96; in test [2], 7.89. The same molecule yielded a half-inhibitory concentration (IC50) in test [3] of 410 nM.

As for `CC1(C)[C@@H]2CC[C@@]1(CS(=O)(=O)N1CCC3(CCc4ccccc43)CC1)[C@@H](N1C(=O)CC(CC(=O)Nc3nn[nH]n3)C1=O)C2` (some centres undefined), the negative logarithm of the IC50 (pIC50) in test [1] was 5.62; in test [2], 7.89. The half-inhibitory concentration (IC50) in test [3] amounted to 770 nM.

Turning to `CC1(C)[C@@H]2CC[C@@]1(CS(=O)(=O)N1CCC3(C=Cc4ccccc43)CC1)[C@@](O)(CNC(=O)[C@@H](N)CCC(N)=O)C2`, the pIC50 in test [1] was 5.52; in test [2], 7.05. Further, the IC50 in test [3] is reported as above 300 nM.

In the case of `CC1(C)[C@@H]2CC[C@@]1(CS(=O)(=O)N1CCC3(CCc4ccccc43)CC1)[C@@H](NC(=O)Cn1cnnn1)C2`, the pIC50 is 5.00 in test [1] and 6.85 in test [2]. This molecule also returned an IC50 in test [3] above 1000 nM.

The pIC50 is −log10 of the IC50, conventionally taken in molar units. High values mean a low IC50, low ones a high IC50. One may read the IC50 as the point on the concentration scale where inhibition reaches its midpoint. A high value points to lower potency.
